Source: PMC4635973 (Journal of medicinal chemistry, 2015)
Entries after “also recorded” stand apart in the source; their conditions may differ.

T1: activin A/ActRIIA-ECD complex binding to ALK4-ECD-Fc (Homo sapiens, UniProt P08476)
T1 sequence (P08476 311-426): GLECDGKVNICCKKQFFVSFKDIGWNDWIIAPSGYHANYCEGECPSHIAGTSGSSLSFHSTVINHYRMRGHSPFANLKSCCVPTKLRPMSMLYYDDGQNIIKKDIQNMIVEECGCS

T2: activin A binding to ActRIIA-ECD-Fc (Homo sapiens, UniProt P08476)
T2 sequence (P08476 311-426): T1 sequence (P08476 311-426)

T3: myostatin/ActRIIA-ECD complex binding with ALK4-ECD-Fc (Homo sapiens, UniProt O14793)
T3 sequence (O14793 267-375): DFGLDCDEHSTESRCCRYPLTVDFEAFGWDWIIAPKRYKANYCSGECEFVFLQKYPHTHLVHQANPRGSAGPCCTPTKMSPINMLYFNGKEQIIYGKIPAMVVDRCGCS

B1: inhibin A: Purified inhibin A, naturally occurring activin antagonist, positive control in ovary culture (protein, UniProt P05111 233-366; P08476 311-426, looked up)
Inhibin alpha chain: STPLMSWPWSPSALRLLQRPPEEPAAHANCHRVALNISFQELGWERWIVYPPSFIFHYCHGGCGLHIPPNLSLPVPGAPPTPAQPYSLLPGAQPCCAALPGTMRPLHVRTTSDGGYSFKYETVPNLLTQHCACI
Inhibin beta A chain: T1 sequence (P08476 311-426)

What was measured:
[1] = system: activin A-mediated ovarian cell proliferation; assay: Ovary ex vivo culture and BrdU assay; assay type: cell-based, mouse; conditions: 1 nM activin A, ovaries of 4-day-old CD1 mice, 4 days
Method in brief: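 Ovaries from 4-day-old CD1 mice were cultured on 0.4-µm membrane inserts in DMEM/F12 with 0.03% BSA for 4 days. Treatments: 1 nM activin A with DMSO, 200 µM test compound, 4 nM Fst288 or 8 nM inhibin A. Then 10 µM BrdU for 24 h. Genomic DNA (150 ng, heat-denatured) was dot-blotted, probed with anti-BrdU and HRP secondary, detected by ECL and quantified by densitometry. Three independent experiments; one-way ANOVA with Tukey test.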

[2] = target: T1, activin A/ActRIIA-ECD complex binding to ALK4-ECD-Fc; assay: Blitz competition binding: activin A/ActRIIA-ECD complex with ALK4-ECD-Fc; conditions: 25 µM compound, complex 1.6 µM
Method in brief: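 ALK4-ECD-Fc (50 ng/mL) was immobilized on a protein A Blitz biosensor for 120 s. Activin A and ActRIIA-ECD were premixed 1:2 molar, final 1.6 µM in PBS. The sensor was dipped into this complex with solvent or test compound (0.4, 1.6, 6.25, 25 µM) for 120 s association, then 120 s dissociation in PBS. Real-time wavelength shift recorded.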

[3] = system: activin A-stimulated FSHβ promoter activation in −338FSHβ-luc LβT2 cells; assay: −338FSHβ-Luc LβT2 cell luciferase assay; assay type: cell-based; conditions: Mus musculus, 6 h, read-out: IC50 for activin A (selectivity test)
[4] = target: T2, activin A binding to ActRIIA-ECD-Fc; assay: Blitz competition binding: activin A with ActRIIA-ECD-Fc; conditions: 25 µM compound, activin A 1.6 µM
Method in brief: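 Protein A biosensor (Blitz) loaded with ActRIIA-ECD-Fc, then dipped into activin A (final 1.6 µM) with solvent control or a single 25 µM test compound. Association was 120 s and dissociation 120 s in PBS. Real-time wavelength shift recorded.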

ovariectomized mice = assay: Kidney and liver histology and behavior of treated ovariectomized mice; assay type: in vivo, mouse
Method in brief: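 Ovariectomized 12-week-old CD1 mice received s.c. vehicle or 60 mg/kg test compound twice daily for 2 days (4 doses). Kidney and liver were fixed in Modified Davidson's fixative for 5 days at 4 °C, embedded in paraffin and stained with H&E.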

[5] = target: T3, myostatin/ActRIIA-ECD complex binding with ALK4-ECD-Fc; assay: Blitz competition binding: myostatin/ActRIIA-ECD complex with ALK4-ECD-Fc; conditions: 25 µM compound
Method in brief: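 Myostatin and ActRIIA-ECD were premixed 1:2 molar, final 1.6 µM in PBS. Binding was to ALK4-ECD-Fc immobilized on a protein A Blitz biosensor (50 ng/mL, 120 s). Sensor dipped into complex with solvent or 25 µM test compound; 120 s association, 120 s dissociation in PBS. Wavelength shift recorded.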

[6] = system: activin-stimulated FSH in ovariectomized mice; assay: Serum FSH in ovariectomized mice; assay type: in vivo, mouse; conditions: 15 mg/kg s.c. every 12 h, 4 doses
Method in brief: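 Ovariectomized 12-week-old CD1 mice received s.c. test compound (15, 30 or 60 mg/kg) or vehicle (TBS or DMSO) twice daily for 2 days (4 doses). Fst288 control: 200 µg/kg, 3 doses. Serum FSH was measured by ELISA (sensitivity 0.35mIU/mL, 450 nm) as % of vehicle mean. 5–7 mice per group, 10 controls; one-way ANOVA with Tukey test.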

[7] = system: myostatin signaling in the −338FSHβ-Luc LβT2 cell line; assay: −338FSHβ-Luc LβT2 cell luciferase assay; assay type: cell-based, mouse; conditions: −338FSHβ-Luc LβT2 luciferase assay
Method in brief: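 Stably transfected −338FSHβ-Luc LβT2 cells (5 × 10^4/well) were treated for 6 h at 37 °C in serum-free, phenol red-free DMEM-F12 with 1% P/S. Treatments: 0.2 nM activin A or 0.2 nM myostatin with DMSO or a test-compound dilution series. Luciferase measured in lysates. Triplicates in three experiments. IC50 from sigmoidal variable-slope fit, reported as means ± SD.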

Row | Molecule | Inhibition of exogenous activin A-mediated ovarian cell proliferation (BrdU) ([1]; 200 µM compound) | Antagonism of activin A/ActRIIA-ECD complex binding with ALK4-ECD-Fc [2] | IC50 [3] [µM] | Interference with activin A binding with ActRIIA-ECD-Fc [4] | Histopathology of the kidney and liver tissue (H&E) (ovariectomized mice; 60 mg/kg s.c. twice daily, 4 doses, ovariectomized mice) | Behavior after injection (ovariectomized mice; s.c. injection, ovariectomized mice) | Adverse effects in efficacy studies (ovariectomized mice; treated mice, efficacy studies) | Blocking of myostatin/ActRIIA complex binding with ALK4 [5] | Effect on serum FSH levels compared with control [6] | Selectivity, IC50 for activin A versus IC50 for myostatin [7] [fold] | Inhibition of exogenous activin A-mediated ovarian cell proliferation (BrdU) ([1]; 8 nM)
1 | CC(C)(O)C#Cc1ccc(CN2CCC[C@@H](CCC(=O)N3CCOCC3)C2)s1 [NUCC-474] | only partially inhibited |  |  |  |  |  |  |  |  |  | 
2 | CCn1c(-c2cccnc2)nc2cc(NC(=O)COC)cc(C(=O)NCc3ccccc3)c21 [NUCC-555] | completely inhibited | nearly complete antagonist; also recorded: completely blocked | 5.37 ± 4.01 | weakly interfere | unchanged | normal behavior | No adverse effects | no blocking activity | no significant effect | ~10 | 
3 | B1 |  |  |  |  |  |  |  |  |  |  | completely inhibited
